# Bioassay records deposited in PubChem BioAssay by several laboratories.
# Hits are enriched below; roughly 11% of the tested compounds scored in any of these assays.
# M1 antag – antagonists of rat M1 muscarinic receptor | AID 628, 2007 | Muscarinic acetylcholine receptor M1 (Rattus norvegicus), P08482 | B-score at 10 µM | 3.4% of 64,000 active | CHO-M1 cells, Fluo-4 calcium, ACh EC80 antagonist mode; hits give low values;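 active = calcium fluorescence response, raw or row-and-column corrected B-score, differing from the plate sample mean either way at a set confidence level, mostly lower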
# Target sequence (P08482 whole entry, looked up): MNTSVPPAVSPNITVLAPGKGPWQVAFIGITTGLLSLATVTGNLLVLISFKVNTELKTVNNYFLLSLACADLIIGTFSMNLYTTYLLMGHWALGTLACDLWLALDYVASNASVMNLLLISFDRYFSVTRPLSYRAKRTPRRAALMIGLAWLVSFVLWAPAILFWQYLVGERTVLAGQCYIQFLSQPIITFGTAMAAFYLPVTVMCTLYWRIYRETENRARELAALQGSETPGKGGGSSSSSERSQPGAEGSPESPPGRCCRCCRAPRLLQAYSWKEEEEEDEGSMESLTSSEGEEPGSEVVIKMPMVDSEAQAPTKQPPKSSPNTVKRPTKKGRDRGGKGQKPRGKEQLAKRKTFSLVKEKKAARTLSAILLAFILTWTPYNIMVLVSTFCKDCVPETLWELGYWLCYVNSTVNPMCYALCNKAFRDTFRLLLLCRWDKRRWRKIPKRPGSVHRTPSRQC
# S1P1 ag pot – S1P1 agonists and agonism potentiators, primary screen, cell-based, primary and confirmation screens, CRE-bla reporter; Sphingosine 1-phosphate receptor 1 (Homo sapiens), P21453; AID 449, 2006; S1P1 CRE-bla cells, forskolin, beta-lactamase FRET, potentiator mode; S1P1 agonist co-added at EC20, 2 nM; 100% = saturating reference agonist, 0% = basal; 0.57% of 56,000 active; activation, % at 9.5 µM;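 active = activation above a cutoff set at the mean activation of all tested compounds plus 3 SD, cut at about 54% in these data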;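 note: forskolin at 4 µM as EC80 and the EC20 agonist is SEW2871; 100% = SEW2871 at its EC100 plus forskolin at EC80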
# S1P3 agonist – human S1P3 receptor agonists, primary screen, cell-based, primary and confirmation, NFAT-BLA reporter; S1P3 NFAT-BLA reporter cells, agonism, FRET ratio; relative to 1 µM S1P, basal subtracted; activation, % at 4.5 µM; 0.1% of 60,000 active;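 active = activation above the screen-wide mean plus 3 SD, cut at about 4.5% in these data, passing the limit was not always enough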
#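 material = human S1P3 NFAT-BLA reporter CHO cells | schedule = 4 h compound at 37 °C, 2 h substrate at RT | measured by = fluorescent BLA substrate, ex 405 nm, em 460/535 nm ratio | controls = 1 µM S1P reference | replication = primary once, confirmation triplicate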
# D1 allo mod – D1 CRE-luciferase signal change, two-sided – cell-based, HEK293 D1, dopamine EC30, D1 allosteric modulator project, primary screen. B-score at 10 µM. dopamine EC30 potentiation; actives deviate in either direction. D(1A) dopamine receptor (Homo sapiens), P21728. 5.9% of 58,000 active;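 active = luminescence count or its row- and column-corrected plate score outside the 99.7% band of the plate's sample wells, on either side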
# M1 ag – M1 muscarinic receptor agonists, primary screen, CHO-M1 cells, Fluo-4 calcium, agonist mode. Muscarinic acetylcholine receptor M1. Fluo-4 calcium fluorescence; hits give high values. B-score at 10 µM. 3% of 64,000 active. AID 626, 2007;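 active = fluorescence rise, raw or as B-score row- and column-corrected plate score, outside the 99.7% band of its plate's samples, either direction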
# D1 mod confirm – D1 receptor positive allosteric modulators, retest, confirmation, cell-based, HEK293 D1, CRE-luciferase, duplicate | shares compounds with D1 allo mod | dopamine EC30 potentiation; hits give high values | luminescence at 10 µM | 88% of 2,200 active | AID 642, 2007;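 active = luminescence in either of two replicates above the same-plate mean plus 3 SD of the low-dose dopamine control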
# D1 ag no DA – D1 receptor agonism without dopamine, confirmation, mechanism study for D1 allosteric modulator project, cell-based, HEK293 D1, CRE-luciferase, secondary assay 1; shares compounds with D1 allo mod; luminescence, no dopamine; hits give high values; AID 646, 2007; luminescence at 10 µM; 0.8% of 1,900 active; in the data active = luminescence above about 3900
# Isoprot counter – counter-screen for D1 modulators: isoproterenol response in HEK293 cells; shares compounds with D1 allo mod; HEK293 D1 CRE-luciferase, isoproterenol EC30 counter-screen; calls only at 10 µM; 63% of 2,200 active; AID 647;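 active = luminescence in either replicate above plate mean of wells with a partly effective reference agonist dose plus 3 SD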;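 note: isoproterenol raises cAMP through native beta-adrenoceptor Gs so signal bypasses D1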
# * hit, by the source's call; i = inactive; · = not tested or not shown; + = active, no number.
SMILES,M1 antag,S1P1 ag pot,S1P3 agonist,D1 allo mod,M1 ag,D1 mod confirm,D1 ag no DA,Isoprot counter
COc1cc2c(cc1OC)CN(C(=O)CCCN1C(=O)c3ccccc3C1=O)CC2,-0.39,-80,-2,5*,0.12,7424*,1616,+
S=c1[nH]nc(-c2ccco2)n1Cc1ccccc1,-0.26,-12,-4,·,-0.79,·,·,·
O=C(CSc1ccc(-c2ccc(F)cc2)nn1)N1CCCCC1,-0.093,2,-1,-2.9,0.74,·,·,·
Cc1ccc(S(=O)(=O)N2CC3CCC2C3)cc1 (stereo not given),0.96,-1,0,4.4*,0.88,6724*,·,i
Cc1cccc2cc(COC(=O)c3ccccn3)c(=O)[nH]c12,0.72,0,1,-0.76,-0.0041,·,·,·
CCCS(=O)(=O)N1CCCC(C(=O)N2CCOCC2)C1 (stereo not given),0.029,-32,0,-0.26,0.19,·,·,·
CCc1ccc(C2=Nn3c(nnc3-c3cccs3)SC2)cc1,-0.01,-8,0,8.8*,0.96,6272*,976,i
COc1cccc(N2CCN(Cc3coc4c(Cl)cc(Cl)cc4c3=O)CC2)c1,0.62,-5,0,0.13,-0.28,·,·,·
CCNc1nc(NCC)n2c(SCc3nc4ccccc4c(=O)[nH]3)nnc2n1,0.28,-68,2,27*,-0.31,21452*,1628,+
COc1ccc2c(c1)c1nc(SCC(C)C)n(CCO)c(=O)c1n2C,-0.013,-3,0,1.7,-0.12,·,·,·
Cn1c(SCc2ccccc2F)nc2cccnc21,-0.53,-2,-1,7.4*,-0.37,7412*,1864,+
O=C(CN(Cc1ccc2c(c1)OCO2)C(=O)CSc1nc2ccccc2o1)NC1CCCCC1,-0.17,4,0,-0.022,0.45,·,·,·
Cc1ccc2nc(NC(=O)c3ccc(Cn4cc(Cl)cn4)o3)sc2c1,1.1,7,-1,6.6*,1.5,5608,1540,i
Cc1cc(C(=O)OCC(=O)Nc2ccc(F)cc2)c(C)o1,1.4,·,·,0.7,0.43,·,·,·
O=C(Cn1nnc2ccccc21)NC1CCCCC1,0.0098,-33,0,0.58,0.56,·,·,·
OCC(CO)(CO)n1cnnn1,-0.039,-3,0,3.5*,-0.32,5960,1496,i
CC(C)Sc1nc2c(c(=O)n1C)SC(C)C2 (stereo not given),-0.089,-12,-1,3.4*,0.34,8852*,1524,i
CC(C)NC(=O)CN(C(=O)CCC(=O)Nc1ccccn1)c1ccc(F)c(Cl)c1,-0.18,-6,0,·,-0.036,·,·,·
CNC(=O)N(C1=NCC(C)S1)c1ccc(F)cc1F (stereo not given),0.091,·,-1,5.3*,0.58,16972*,1640,+
CCOC(=O)N1CCN(C(=O)c2ccc(Cl)c(S(=O)(=O)Nc3ccccc3)c2)CC1,0.45,-10,0,6.1*,0.37,15076*,1588,i
COCCSc1nc2c(c(=O)[nH]c(=O)n2C)n1CCC(C)C,0.3,-1,0,11*,-0.49,21024*,1464,+
O=C(CCSc1nc2ccccc2o1)N1CCOCC1,0.17,3,-1,3.6*,-0.35,7988*,1548,i
CC(C)(Oc1ccc(Cl)cc1)C(=O)OCC(=O)N1CCCC1,0.063,·,·,0.0093,0.76,·,·,·
